From ChEMBL document CHEMBL1139306, “Design and synthesis of pyrazole derivatives as potent and selective inhibitors of tissue-nonspecific alkaline phosphatase (TNAP)” (Bioorg Med Chem Lett, 2009)

Molecular target: T1, Alkaline phosphatase, tissue-nonspecific isozyme (Homo sapiens, UniProt P05186)
T1 sequence (P05186 whole entry): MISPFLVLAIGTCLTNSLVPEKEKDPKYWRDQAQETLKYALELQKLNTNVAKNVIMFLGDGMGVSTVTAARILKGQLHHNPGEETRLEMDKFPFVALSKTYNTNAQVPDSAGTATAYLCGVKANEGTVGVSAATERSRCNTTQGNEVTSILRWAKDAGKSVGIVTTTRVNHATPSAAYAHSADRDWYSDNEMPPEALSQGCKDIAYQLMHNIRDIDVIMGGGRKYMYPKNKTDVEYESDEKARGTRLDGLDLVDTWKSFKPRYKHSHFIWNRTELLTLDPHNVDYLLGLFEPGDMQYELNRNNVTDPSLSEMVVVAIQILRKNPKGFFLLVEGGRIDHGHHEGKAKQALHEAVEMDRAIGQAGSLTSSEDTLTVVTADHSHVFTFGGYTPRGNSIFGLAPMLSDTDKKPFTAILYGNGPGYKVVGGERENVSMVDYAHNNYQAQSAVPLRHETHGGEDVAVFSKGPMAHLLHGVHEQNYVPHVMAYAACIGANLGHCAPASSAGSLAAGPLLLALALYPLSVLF
Assay: Inhibition of TNSALP
Procedure, shortened: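 TNAP activity read on an EnVision plate reader in 100 mM diethanolamine-HCl, pH 9.8, with 1 mM MgCl₂, 20 μM ZnCl₂ and 50 μM CDP-star as substrate.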

Going from `O=C(NCCCO)c1cc(-c2cc(F)c(Cl)cc2Cl)n[nH]1` to `O=C(NCCO)c1cc(-c2cc(F)c(Cl)cc2Cl)n[nH]1`, the IC50 rises from 56 nM to 100 nM (1.8-fold).

`O=C(NCCO)c1cc(-c2ccc(Cl)cc2Cl)n[nH]1` and `O=C(NCCCO)c1cc(-c2ccc(Cl)cc2Cl)n[nH]1` are within 1.5-fold of each other in IC50: 44 nM for the first, 31 nM for the second.

`O=C(c1cc(-c2ccc(Cl)cc2Cl)n[nH]1)N1CCN(CCO)CC1` and `CCN1CCN(C(=O)c2cc(-c3ccc(Cl)cc3Cl)n[nH]2)CC1` are within 1.5-fold of each other in IC50: 375 nM for the first, 488 nM for the second.

`NNC(=O)c1cc(-c2ccc(Cl)cc2Cl)n[nH]1` and `CC(C)NC(=O)c1cc(-c2ccc(Cl)cc2Cl)n[nH]1` are within 1.5-fold of each other in IC50: 44 nM for the first, 51 nM for the second.

Compared with `CC(C)NC(=O)c1cc(-c2cc(F)c(Cl)cc2Cl)n[nH]1`, `CN(C)C(=O)c1cc(-c2cc(F)c(Cl)cc2Cl)n[nH]1` is 15-fold lower in IC50: 4850 nM for the first, 324 nM for the second.

Compared with `O=C(c1cc(-c2ccc(Cl)cc2Cl)n[nH]1)N(CCO)CCO`, `O=C(c1cc(-c2cc(F)c(Cl)cc2Cl)n[nH]1)N(CCO)CCO` is 2.7-fold higher in IC50: 47 nM for the first, 127 nM for the second. The first is the more potent here.

Going from `CC(C)(C)NC(=O)c1cc(-c2ccc(Cl)cc2Cl)n[nH]1` to `CC(C)CNC(=O)c1cc(-c2ccc(Cl)cc2Cl)n[nH]1`, the IC50 falls from 398 nM to 82 nM (4.9-fold). The second is the more potent here.

`O=C(NCCCCO)c1cc(-c2ccc(Cl)cc2Cl)n[nH]1` and `COCCNC(=O)c1cc(-c2ccc(Cl)cc2Cl)n[nH]1` are within 1.5-fold of each other in IC50: 35 nM for the first, 46 nM for the second.

First: CCN(CC)C(=O)c1cc(-c2ccc(Cl)cc2Cl)n[nH]1
Second: CN(C)C(=O)c1cc(-c2ccc(Cl)cc2Cl)n[nH]1
The IC50 of the first is 2.4-fold higher: 285 nM for the first, 119 nM for the second. The second is the more potent here.

Going from `O=C(NCCO)c1cc(-c2ccc(F)cc2F)n[nH]1` to `O=C(NCCO)c1cc(-c2cc(F)c(F)cc2F)n[nH]1`, the IC50 rises from 35 nM to 134 nM (3.8-fold). The first is the more potent here.

Going from `CC(C)CCNC(=O)c1cc(-c2ccc(Cl)cc2Cl)n[nH]1` to `CN1CCN(C(=O)c2cc(-c3ccc(Cl)cc3Cl)n[nH]2)CC1`, the IC50 rises from 459 nM to 828 nM (1.8-fold).

Compared with `O=C(c1cc(-c2ccc(Cl)cc2Cl)n[nH]1)N1CCCCCC1`, `O=C(c1cc(-c2ccc(Cl)cc2Cl)n[nH]1)N1CCOCC1` is 2.5-fold lower in IC50: 1450 nM for the first, 574 nM for the second. The second is the more potent here.

Molecular target: Alkaline phosphatase, placental type (Homo sapiens, UniProt P05187)
Sequence (P05187 whole entry): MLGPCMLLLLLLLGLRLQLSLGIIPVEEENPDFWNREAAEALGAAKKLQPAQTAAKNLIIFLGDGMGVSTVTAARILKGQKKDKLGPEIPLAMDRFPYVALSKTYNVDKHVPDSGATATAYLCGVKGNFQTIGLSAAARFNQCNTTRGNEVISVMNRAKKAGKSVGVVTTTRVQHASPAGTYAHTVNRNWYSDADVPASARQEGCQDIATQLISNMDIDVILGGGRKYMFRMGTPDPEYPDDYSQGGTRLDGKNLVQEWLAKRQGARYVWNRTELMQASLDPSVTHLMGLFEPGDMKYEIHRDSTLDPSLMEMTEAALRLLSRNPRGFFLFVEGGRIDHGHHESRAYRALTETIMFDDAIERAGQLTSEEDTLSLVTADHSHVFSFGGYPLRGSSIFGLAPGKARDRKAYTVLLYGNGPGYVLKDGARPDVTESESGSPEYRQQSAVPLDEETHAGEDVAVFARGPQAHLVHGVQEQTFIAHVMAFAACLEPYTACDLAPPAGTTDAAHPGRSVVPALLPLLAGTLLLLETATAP
Assay: Inhibition of PLAP

Molecule `O=C(NCCO)c1cc(-c2ccc(Cl)c(Cl)c2Cl)n[nH]1` has an IC50 of over 10000 nM.

Molecular target: Glyceraldehyde-3-phosphate dehydrogenase (Homo sapiens, UniProt P04406)
Sequence (P04406 whole entry): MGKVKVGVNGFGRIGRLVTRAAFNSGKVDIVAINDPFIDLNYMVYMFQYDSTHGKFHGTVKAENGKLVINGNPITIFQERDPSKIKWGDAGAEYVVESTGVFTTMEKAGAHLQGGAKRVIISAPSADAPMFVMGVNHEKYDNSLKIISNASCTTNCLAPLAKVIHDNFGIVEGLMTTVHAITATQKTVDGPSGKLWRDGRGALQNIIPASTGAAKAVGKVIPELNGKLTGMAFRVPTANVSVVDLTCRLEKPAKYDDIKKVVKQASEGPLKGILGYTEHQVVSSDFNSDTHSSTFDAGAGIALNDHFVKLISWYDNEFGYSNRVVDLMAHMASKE
Assay: Inhibition of GAPDH

`O=C(NCCO)c1cc(-c2ccc(Cl)c(Cl)c2Cl)n[nH]1` gave an IC50 of over 10000 nM.

System: not listed separately
Assay: Selectivity of TNSALP over PLAP

In the case of `O=C(NCCO)c1cc(-c2ccc(Cl)c(Cl)c2Cl)n[nH]1`, the fold change (FC) is reported as 2000.

System: not listed separately
Assay: Selectivity of TNSALP over GAPDH

`O=C(NCCO)c1cc(-c2ccc(Cl)c(Cl)c2Cl)n[nH]1` showed a fold change (FC) of 2000.
